From publication PMC10455042 (Biochemical engineering journal, 2023)
Where a SMILES comes first, the peptide text is derived from it. [ ]: non-standard residue; d: D form.

Columns and labels:
N2a cells = experiment: alamarBlue cell viability assay; assay type: cell-based; conditions: 24 h
How it was run: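 N2a cells in MEM with 10% cosmic calf serum, plated at 1×10^4 cells/well two days before the assay, then PBS-washed. Exposed to increasing peptide concentrations (up to 200 µM) for 24 h at 37 °C, ECB-washed, then given alamarBlue in serum-free medium for 4 h at 37 °C. Fluorescence read at ex 532/[…], normalised to no-peptide control (F/C), triplicate average.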

[1] = flow cytometry; cited from earlier work
Tau = experiment: Western blotting analysis of Tau levels in N2a cells treated with PROTACs; assay type: cell-based; conditions: N2a cells pre-treated with 10 μM PYR-41 for one hour, then co-incubated with 200 μM peptide for 12 h; western blot
[2] = Peptide degradation assay in N2a lysates; assay type: in vitro ADME; conditions: 2 mg/mL N2a lysates, 37°C; HPLC, intact peptide
[3] = RWRWR peptide alone; cited from earlier work

| Compound | Effect on cell viability (N2a cells) | Uptake (previously published) [1] | Decrease in Tau signal on co-incubation with E1 inhibitor PYR-41 (Tau) | Resistance to degradation in N2a lysates [2] | Peptide remaining after 2 hours (previously reported) [3] |
| --- | --- | --- | --- | --- | --- |
| CC[C@H](C)[C@H](NC(=O)[C@H](Cc1ccc(O)cc1)NC(=O)[C@@H]1CCCN1C(=O)[C@H](C)NC(=O)[C@H](CC(C)C)NC(=O)[C@H](C)NC(=O)[C@H](CO)NC(=O)CNC(=O)[C@H](CO)NC(=O)CNC(=O)CNC(=O)[C@H](CCC(N)=O)NC(=O)[C@H](CCC(=O)O)NC(=O)[C@H](CC(=O)O)NC(=O)[C@H](C)NC(=O)[C@@H](NC(=O)[C@H](C)NC(=O)[C@H](CC(=O)O)NC(=O)[C@H](CCC(N)=O)NC(=O)[C@H](Cc1ccc(O)cc1)NC(=O)[C@H](CCC(N)=O)NC(=O)[C@H](CCC(N)=O)NC(=O)[C@H](Cc1ccc(O)cc1)NC(C)=O)[C@@H](C)O)C(=O)N1CCC[C@H]1C(=O)N[C@H](CCCNC(=N)N)C(=O)N[C@H](CCCNC(=N)N)C(=O)N[C@H](CCCNC(=N)N)C(=O)N[C@H](CCCNC(=N)N)C(=O)N[C@H](CCCNC(=N)N)C(=O)N[C@H](CCCNC(=N)N)C(=O)N[C@H](CCCNC(=N)N)C(=O)N[C@H](CCCNC(=N)N)C(N)=O [Peptide 1] (Ac-YQQYQDATADEQGGSGSALAPYIP[dR][dR][dR][dR][dR][dR][dR][dR]-NH2) | minimal effects on cell viability | time-dependent uptake |  |  |  |
| CC[C@H](C)[C@H](NC(=O)[C@H](Cc1c[nH]c2ccccc12)NC(=O)[C@H](CCCNC(=N)N)NC(=O)CNC(=O)[C@H]1CCCN1C(=O)[C@@H](NC(=O)[C@H](CCCNC(=N)N)NC(=O)[C@@H](NC(=O)[C@H](Cc1c[nH]c2ccccc12)NC(=O)[C@H](CCCNC(=N)N)NC(C)=O)C(C)C)C(C)C)C(=O)N[C@@H](CCCNC(=N)N)C(=O)N[C@@H](CCC(N)=O)C(=O)N[C@@H](Cc1ccc(O)cc1)C(=O)N[C@@H](CCC(N)=O)C(=O)N[C@@H](CCC(N)=O)C(=O)N[C@@H](Cc1ccc(O)cc1)C(=O)N[C@@H](CCC(N)=O)C(=O)N[C@@H](CC(=O)O)C(=O)N[C@@H](C)C(=O)N[C@H](C(=O)N[C@@H](C)C(=O)N[C@@H](CC(=O)O)C(=O)N[C@@H](CCC(=O)O)C(=O)N[C@@H](CCC(N)=O)C(=O)NCC(N)=O)[C@@H](C)O [Peptide 2] (Ac-RWVRV[dP]GRWIRQYQQYQDATADEQG-NH2) | minimal effects on cell viability |  | decrease is negated | more resistant to degradation than its unstructured counterpart Peptide 1 |  |
| RWVRWpGRWIRQ [RWRWR] |  |  |  |  | approximately 80% |
